Measurements published in ChEMBL document CHEMBL1147105, “In vitro and in vivo activities of PD 0305970 and PD 0326448, new bacterial gyrase/topoisomerase inhibitors with potent antibacterial activities versus multidrug-resistant gram-positive and fastidious organism groups” (2007).

Tests used:
[1] = tested on: Streptococcus pneumoniae; experiment: Antibacterial activity against levofloxacin-resistant Streptococcus pneumoniae; format: functional
Method in brief: (§1)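 Broth microdilution MIC per CLSI guidelines, incubated at 35°C. Cation-adjusted Mueller-Hinton broth for nonfastidious organisms and staphylococci. Streptococci tested in the same broth with 3% lysed horse blood. Anaerobes tested in supplemented Brucella broth inside an anaerobe chamber (5% CO2, 5% H2, 90% N2), read after 48 h. Strains were mainly recent clinical isolates with confirmed identity.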

[2] = tested on: Enterococcus gallinarum; experiment: Antibacterial activity against Enterococcus gallinarum; format: functional
[3] = tested on: Prevotella sp.; experiment: Antibacterial activity against Prevotella sp.; format: functional
Method in brief: (§2)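 Anaerobic broth microdilution MIC following CLSI guidelines, in supplemented Brucella broth. Run in an anaerobe chamber under 5% CO2, 5% H2 and 90% N2 at 35°C, and read after 48 h. Reported as MIC range, MIC50 and MIC90.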

[4] = tested on: Klebsiella pneumoniae; experiment: Antibacterial activity against Klebsiella pneumoniae; format: functional
Method in brief: (§3)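 Broth microdilution MIC following CLSI guidelines, in cation-adjusted Mueller-Hinton broth, incubated at 35°C. Recent clinical isolates and reference strains, with identity confirmed by automated and standard microbiological methods. Results reported as MIC range, MIC50 and MIC90.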

[5] = tested on: Moraxella catarrhalis; experiment: Antibacterial activity against beta-lactamase positive Moraxella catarrhalis; format: functional
[6] = tested on: Shigella flexneri; experiment: Antibacterial activity against Shigella flexneri; format: functional; method in brief: as §3
[7] = tested on: Anaerococcus prevotii; experiment: Antibacterial activity against Peptostreptococcus prevotii; format: functional; method in brief: as §2
[8] = tested on: Streptococcus sanguinis; experiment: Antibacterial activity against Streptococcus sanguis; format: functional
Method in brief: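 Broth microdilution MIC following CLSI guidelines, in cation-adjusted Mueller-Hinton broth with 3% lysed horse blood. Plates incubated at 35°C. Clinical isolates and reference strains, with identity confirmed by standard microbiological methods.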

[9] = tested on: Clostridioides difficile; experiment: Antibacterial activity against Clostridium difficile; format: functional; method in brief: as §2
[10] = tested on: Moraxella catarrhalis; experiment: Antibacterial activity against beta-lactamase negative Moraxella catarrhalis; format: functional
[11] = tested on: Streptococcus pneumoniae; experiment: Antibacterial activity against penicillin-intermediate resistant Streptococcus pneumoniae; format: functional; method in brief: as §1
[12] = tested on: Neisseria gonorrhoeae; experiment: Antibacterial activity against Neisseria gonorrhoeae; format: functional
Method in brief: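 MIC by broth microdilution in gonococcal broth, incubated at 35°C in 5% CO2. Reported as MIC range, MIC50 and MIC90.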

[13] = tested on: Cutibacterium acnes; experiment: Antibacterial activity against Propionibacterium acnes; format: functional
[14] = tested on: Alloiococcus otitis; experiment: Antibacterial activity against Alloiococcus otitidis; format: functional
Method in brief: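 MIC by broth microdilution following CLSI guidelines, in cation-adjusted Mueller-Hinton broth with 3% lysed horse blood. Incubated at 35°C and read after 48 h. Reported as MIC range, MIC50 and MIC90.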

[15] = tested on: Enterococcus casseliflavus; experiment: Antibacterial activity against Enterococcus casseliflavus; format: functional
[16] = tested on: Listeria monocytogenes; experiment: Antibacterial activity against Listeria monocytogenes; format: functional
Method in brief: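 Broth microdilution MIC following CLSI guidelines, in cation-adjusted Mueller-Hinton broth containing 3% lysed horse blood, incubated at 35°C. Clinical isolates with identity confirmed. Reported as MIC range, MIC50 and MIC90.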

[17] = tested on: Prevotella bivia; experiment: Antibacterial activity against Prevotella bivia; format: functional; method in brief: as §2
[18] = tested on: Stenotrophomonas maltophilia; experiment: Antibacterial activity against Stenotrophomonas maltophilia; format: functional; method in brief: as §3
[19] = tested on: Serratia marcescens; experiment: Antibacterial activity against Serratia marcescens; format: functional; method in brief: as §3
[20] = tested on: Prevotella melaninogenica; experiment: Antibacterial activity against Prevotella melaninogenica; format: functional; method in brief: as §2
[21] = tested on: Klebsiella aerogenes; experiment: Antibacterial activity against Enterobacter aerogenes; format: functional; method in brief: as §3
[22] = tested on: Bacteroides fragilis; experiment: Antibacterial activity against Bacteroides fragilis; format: functional; method in brief: as §2
[23] = tested on: Shigella sonnei; experiment: Antibacterial activity against Shigella sonnei; format: functional; method in brief: as §3
[24] = tested on: Enterococcus faecalis; experiment: Antibacterial activity against beta-lactamase positive Enterococcus faecalis; format: functional
Method in brief: (§4)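 MIC by CLSI broth microdilution for nonfastidious organisms, in cation-adjusted Mueller-Hinton broth incubated at 35°C.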

[25] = tested on: Parabacteroides distasonis; experiment: Antimicrobial activity against Bacteroides distasonis; format: functional
Method in brief: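 Anaerobic broth microdilution MIC following CLSI guidelines, in supplemented Brucella broth. Incubated at 35°C in a chamber under 5% CO2, 5% H2 and 90% N2. Read after 48 h.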

[26] = tested on: Enterococcus faecium; experiment: Antibacterial activity against Enterococcus faecium; format: functional; method in brief: as §1
[27] = tested on: Proteus vulgaris; experiment: Antibacterial activity against Proteus vulgaris; format: functional; method in brief: as §3
[28] = tested on: Klebsiella pneumoniae; experiment: Antibacterial activity against beta-lactamase positive Klebsiella pneumoniae; format: functional; method in brief: as §4
[29] = tested on: Actinomyces sp.; experiment: Antibacterial activity against Actinomyces sp.; format: functional
[30] = tested on: Fusobacterium necrophorum; experiment: Antibacterial activity against Fusobacterium necrophorum; format: functional; method in brief: as §2
[31] = tested on: Salmonella enteritidis; experiment: Antibacterial activity against Salmonella enterica serovar Enteritidis; format: functional, Salmonella enterica subsp. enterica serovar Enteritidis; method in brief: as §3
[32] = tested on: Salmonella typhimurium; experiment: Antibacterial activity against Salmonella enterica serovar Typhimurium; format: functional, Salmonella enterica subsp. enterica serovar Typhimurium; method in brief: as §3
[33] = tested on: Clostridium perfringens; experiment: Antibacterial activity against Clostridium perfringens; format: functional; method in brief: as §1
[34] = tested on: Enterococcus faecium; experiment: Antibacterial activity against VanA-resistant Enterococcus faecium; format: functional; method in brief: as §1
[35] = tested on: Peptostreptococcus anaerobius; experiment: Antibacterial activity against Peptostreptococcus anaerobius; format: functional; method in brief: as §2

COc1c(N2CCNC(C)C2)c(F)cc2c(=O)c(C(=O)O)cn(C3CC3)c12 (centres undefined) [GATIFLOXACIN]
32 µg/mL: MIC90 [21] | MIC50 [34]
0.125 µg/mL: MIC [29]
0.25 µg/mL: MIC50 [3] | MIC50 [11] | MIC50 [17] | MIC50 [19] | MIC50 [20] | MIC [24]
1 µg/mL: MIC90 [2] | MIC50 [13] | MIC90 [15] | MIC90 [16] | MIC50 [18] | MIC50 [21] | MIC50 [22] | MIC50 [28]
0.015 µg/mL: MIC [30]
8 µg/mL: MIC90 [13] | MIC90 [18] | MIC90 [22] | MIC50 [26]
0.5 µg/mL: MIC50 [2] | MIC90 [3] | MIC90 [4] | MIC50 [8] | MIC90 [8] | MIC50 [9] | MIC90 [9] | MIC90 [11] | MIC50 [15] | MIC50 [16] | MIC90 [17] | MIC90 [20] | MIC50 [33] | MIC90 [33]
4 µg/mL: MIC50 [1] | MIC90 [1] | MIC90 [19] | MIC50 [25]
16 µg/mL: MIC90 [25] | MIC90 [28]
0.008 µg/mL: MIC90 [12]
64 µg/mL: MIC90 [26] | MIC90 [34]
0.06 µg/mL: MIC50 [4] | MIC90 [5] | MIC90 [6] | MIC [7] | MIC50 [10] | MIC90 [10] | MIC50 [14] | MIC90 [14] | MIC90 [23] | MIC [27] | MIC90 [31] | MIC90 [32] | MIC [35]
0.004 µg/mL: MIC50 [12]
0.03 µg/mL: MIC50 [5] | MIC50 [6] | MIC50 [23] | MIC50 [31] | MIC50 [32]
